Assay results reported in the RNAGym collection of RNA variant scans (doi:10.1126/science.aae0568).
This sample holds only a part of the variants without activity.

B1: tRNA (parent)
chain: GUUCCGUUGGCGUAAUGGUAACGCGUCUCCCUCCUAAGGAGAAGACUGCGGGUUCGAGUCCCGUACGGAACG

Variants of: B1
Assay: yeast fitness relative to wild type (ratio to wild type); higher = fitter; tRNA-Arg(CCU), competitive growth, 37 C, YPD
Procedure, shortened: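 Gene amplicons from the start population and from each of six end populations were read by 100-nucleotide paired-end sequencing. Those end populations came from pooled Saccharomyces cerevisiae strains carrying tRNA-Arg(CCU) gene variants at the native locus, competed in YPD at 37°C for 24 hours. Fitness relative to wild type was worked out from changes in genotype frequencies. Genotypes needed ≥ 100 starting reads, and estimates < 0.5 were set to 0.5.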

| Variant | yeast fitness |
| --- | --- |
| G25C C31G A42G U54G | ≤ 0.5 |
| G25C C31G C34G C61U | ≤ 0.5 |
| G25C C31G C34G C61U A69U | ≤ 0.5 |
| G25C C31G G51C | ≤ 0.5 |
| G25C C31U | 0.87 |
| G25C C31U G56A | 0.616 |
| G25C C31U G68U | 0.587 |
| G25C C31U U32A C46U | ≤ 0.5 |
| G25C C31U U32A C49G C60U | ≤ 0.5 |
| G25C C31U U32A C49U | ≤ 0.5 |
| G25C C31U U32A C55A A69U | ≤ 0.5 |
| G25C C31U U35C | 0.53 |
| G25C C31U U53C | 0.633 |
| G25C C33A | 0.758 |
| G25C C33A A43U A57U A69U | ≤ 0.5 |
| G25C C33A A45C C46A | 0.518 |
| G25C C33A A57U | 0.718 |
| G25C C33G | 0.662 |
| G25C C33G G50C U54C | ≤ 0.5 |
| G25C C33U G50C | ≤ 0.5 |
| G25C C34A | 0.625 |

| Variant | yeast fitness |
| --- | --- |
| G25C C34A C46U | 0.555 |
| G25C C34A C66U | 0.54 |
| G25C C34G C61U C66G | ≤ 0.5 |
| G25C C34G G39U U47G | ≤ 0.5 |
| G25C C34U A36C G41A C49G | ≤ 0.5 |
| G25C C34U A45C | 0.54 |
| G25C C34U C66U | ≤ 0.5 |
| G25C C34U G41A C49G | 0.54 |
| G25C C46A G50C | 0.618 |
| G25C C46A G58A | ≤ 0.5 |
| G25C C46G | 0.938 |
| G25C C46G C49U U64G | ≤ 0.5 |
| G25C C46G U53G C66A | 0.81 |
| G25C C46G U64G | ≤ 0.5 |
| G25C C46U | 1.06 |
| G25C C46U G50A | 0.889 |
| G25C C46U G50A C66U | 0.716 |
| G25C C49U | 1.01 |
| G25C C49U C62G C66U | 0.539 |
| G25C C49U G51A A57G | ≤ 0.5 |
| G25C C49U G51A C60A A70G | ≤ 0.5 |

| Variant | yeast fitness |
| --- | --- |
| G25C C49U G67U G68C A69U | ≤ 0.5 |
| G25C C55A | 0.68 |
| G25C C55G | ≤ 0.5 |
| G25C C55U A57U | 0.551 |
| G25C C60A G67C | ≤ 0.5 |
| G25C C61G G67C | 0.527 |
| G25C C61U C66U | 0.652 |
| G25C C62A | 0.845 |
| G25C C62G C66G G67U | ≤ 0.5 |
| G25C C62U | 0.999 |
| G25C G38A A65G | 1.04 |
| G25C G38C G48C C49G | ≤ 0.5 |
| G25C G39A C66U | 0.504 |
| G25C G39A G63C A70U | ≤ 0.5 |
| G25C G39C | 0.685 |
| G25C G39C G44C | ≤ 0.5 |
| G25C G39C G44C C60U G68C | ≤ 0.5 |
| G25C G39C U54G A65U | 0.514 |
| G25C G41A | 0.789 |
| G25C G41C C46U A65U | 0.551 |
| G25C G41C C46U C61G | ≤ 0.5 |

| Variant | yeast fitness |
| --- | --- |
| G25C G41C C46U U59C A65U | ≤ 0.5 |
| G25C G41C G68C | 0.565 |
| G25C G51A G67A | 0.73 |
| G25C G51C | 0.654 |
| G25C G52A U54G | ≤ 0.5 |
| G25C G52C | 0.574 |
| G25C G56A | 0.962 |
| G25C G56C C61G | ≤ 0.5 |
| G25C G58C | 1 |
| G25C G58C G67C | 0.706 |
| G25C G58C G68A | 0.639 |
| G25C G63A A65C | 0.6 |
| G25C G63C | 0.716 |
| G25C G67A G68A | 0.655 |
| G25C G67C | 0.797 |
| G25C G68A | 0.817 |
| G25C G68A A69G | 0.607 |
| G25C G68C | 0.796 |
| G25C U26C | 0.904 |
| G25C U26G A36G C46G A70U | ≤ 0.5 |
